Data taken from ChEMBL document CHEMBL1649486, “Comparative efficacies of telavancin and vancomycin in preventing device-associated colonization and infection by Staphylococcus aureus in rabbits” (2009).
≈ marks a conversion by molar mass, not a printed value.

Key:
Type in all cases: functional
Staphylococcus aureus [1] = experiment: Antimicrobial activity against Staphylococcus aureus P1 by macrodilution method
Outline: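 MIC and minimal bactericidal concentration determined in triplicate by standard broth macrodilution against MSSA clinical isolate P1.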

Staphylococcus aureus [2] = experiment: Antimicrobial activity against Staphylococcus aureus P1 infected in New Zealand rabbit assessed as decrease in catheter related infection rate at 15 mg/kg, iv (reference value: 100%); set-up: scale not given: the % may be the effect or the level left
Outline: (§1)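 Female specific-pathogen-free New Zealand White rabbits, 4-7 months old, 3-4 kg, nine per group. Each got a single iv dose over ~2 min under anesthesia, with D5W as control. Six subcutaneous catheter segments per rabbit were surface-inoculated with 10^5 CFU MSSA P1. Infection = inoculated strain grown from both the device sonication culture and a swab of adjacent soft-tissue collection or wound discharge; rate = infected/total devices.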

Staphylococcus aureus [3] = experiment: Antimicrobial activity against Staphylococcus aureus P1 infected in New Zealand rabbit assessed as decrease in catheter related infection rate at 45 mg/kg, iv (reference value: 100%); set-up: scale not given: the % may be the effect or the level left; outline: as §1
Staphylococcus aureus [4] = experiment: Antimicrobial activity against Staphylococcus aureus P1 infected in New Zealand rabbit assessed as decrease in catheter bacterial colonization rate at 15 mg/kg, iv (reference value: 100%); set-up: scale not given: the % may be the effect or the level left
Outline: (§2)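 Female specific-pathogen-free New Zealand White rabbits, 4-7 months old, 3-4 kg, nine per group. Each got a single iv dose over ~2 min under anesthesia, with D5W as control. Six 2-cm polyurethane catheter segments were implanted subcutaneously in the back, and each surface was inoculated with 10^5 CFU MSSA P1 in Trypticase soy broth. Explants were sonicated in 2 ml saline and the sonicate cultured (detection limit 10 CFU). Colonization = inoculated strain grown from sonicate; rate = colonized/total devices.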

Staphylococcus aureus [5] = experiment: Antimicrobial activity against Staphylococcus aureus P1 infected in New Zealand rabbit assessed as decrease in catheter related infection rate at 30 mg/kg, iv (reference value: 100%); set-up: scale not given: the % may be the effect or the level left; outline: as §1
Staphylococcus aureus [6] = experiment: Antimicrobial activity against Staphylococcus aureus P1 infected in New Zealand rabbit assessed as decrease in catheter bacterial colonization rate at 45 mg/kg, iv (reference value: 100%); set-up: scale not given: the % may be the effect or the level left; outline: as §2
Staphylococcus aureus [7] = experiment: Antimicrobial activity against Staphylococcus aureus P1 infected in New Zealand rabbit assessed as decrease in catheter bacterial colonization rate at 30 mg/kg, iv (reference value: 100%); set-up: scale not given: the % may be the effect or the level left; outline: as §2

| Structure (SMILES) | MBC (Staphylococcus aureus [1]) [µg/mL] | MIC (Staphylococcus aureus [1]) [µg/mL] | Activity (Staphylococcus aureus [2]) [%] | Activity (Staphylococcus aureus [3]) [%] | Activity (Staphylococcus aureus [4]) [%] | Activity (Staphylococcus aureus [5]) [%] | Activity (Staphylococcus aureus [6]) [%] | Activity (Staphylococcus aureus [7]) [%] |
| --- | --- | --- | --- | --- | --- | --- | --- | --- |
| CCCCCCCCCCNCCN[C@@]1(C)C[C@H](O[C@H]2[C@H](Oc3c4cc5cc3Oc3ccc(cc3Cl)[C@@H](O)[C@@H](NC(=O)[C@@H](CC(C)C)NC)C(=O)N[C@@H](CC(N)=O)C(=O)N[C@H]5C(=O)N[C@H]3C(=O)N[C@H](C(=O)N[C@H](C(=O)O)c5cc(O)c(CNCP(=O)(O)O)c(O)c5-c5cc3ccc5O)[C@H](O)c3ccc(c(Cl)c3)O4)O[C@H](CO)[C@@H](O)[C@@H]2O)O[C@@H](C)[C@H]1O [TELAVANCIN] | 1 (≈ 0.57 µM) | 0.25 (≈ 0.142 µM) | 35 | 11 | 39 | 9 | 11 | 11 |
| CN[C@H](CC(C)C)C(=O)N[C@H]1C(=O)N[C@@H](CC(N)=O)C(=O)N[C@H]2C(=O)N[C@H]3C(=O)N[C@H](C(=O)N[C@H](C(=O)O)c4cc(O)cc(O)c4-c4cc3ccc4O)[C@H](O)c3ccc(c(Cl)c3)Oc3cc2cc(c3O[C@@H]2O[C@H](CO)[C@@H](O)[C@H](O)[C@H]2O[C@H]2C[C@](C)(N)[C@H](O)[C@H](C)O2)Oc2ccc(cc2Cl)[C@H]1O [VANCOMYCIN] | 8 (≈ 5.52 µM) | – | – | – | – | – | – | – |
